Test results taken from paper PMC5598146 (Toxicology Reports, 2015).

Legend:
[1] = Pharmacokinetics and oral bioavailability in rats; assay type: in vivo, Sprague-Dawley rats; details: for half-life / bioavailability / clearance / Tmax: rat, plasma
[2] = Relative oral bioavailability of sodium, phosphate and hemisulfate salts in rats; assay type: in vivo, Sprague-Dawley rats
Method in brief: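 Male Sprague-Dawley rats, 4/group, received a single 30 mg/kg oral gavage dose in 1% methylcellulose of either parent acid or its sodium, phosphate or sulfate salt. Jugular-catheter blood was drawn at about 15 and 30 min and at 1, 2, 4, 8 and 24 h. Plasma parent was measured by LC/MS/MS with an internal standard. Relative AUClast and Cmax were corrected for molecular-weight differences.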

Sprague-Dawley rats = assay: 90-Day subchronic toxicity study; assay type: in vivo, rat; details: 90 days
Method in brief: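 Male and female Crl:CD(SD) rats, 20/sex/group, fed 0 (basal diet), 30, 60 or 100 mg/kg/day in the diet for 90 days. […] End-points: functional observation battery, motor activity, body weight gain, food consumption, hematology, clinical chemistry, urinalysis, organ weights, necropsy, and histopathology of at least 53 tissues (control and high dose only).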

[3] = test system: bred female Crl:CD(SD) rats; assay: Dose range-finding developmental toxicity study; assay type: in vivo, rat; details: 125, 250, 500, 1000 mg/kg/day oral gavage, gestation Days 6-20
[4] = male, Sprague-Dawley, rat, plasma, po, 30 mg/kg

Cc1nc2cccc(OCC(C)(C)C(=O)NC(C)C)c2c(N)c1C(=O)O [S9632, 4-amino-5-(3-(isopropylamino)-2,2-dimethyl-3-oxopropoxy)-2-methylquinoline-3-carboxylic acid]
half-life ([1]; both, Sprague-Dawley [Crl:CD(SD)], iv, 1 mg/kg, apparent plasma half-life (t1/2), range, iv, male and female): 11.4 to 16.2 min
half-life ([1]; both, Sprague-Dawley [Crl:CD(SD)], po, plasma elimination half-life (t1/2), range, oral administration): 42.6 to 83.4 min
half-life ([1]; both, Sprague-Dawley, iv, 1 mg/kg, t1/2, intravenous): < 16.2 min
bioavailability ([1]; both, Sprague-Dawley, po): 0.53 to 1.19%
half-life ([1]; both, Sprague-Dawley, po, t1/2, oral administration): < 83.4 min
bioavailability ([1]; female, Sprague-Dawley [Crl:CD(SD)], po, 100 mg/kg): 0.83%
clearance ([1]; female, Sprague-Dawley, iv, 1 mg/kg): 42.5 mL/min/kg
Tmax ([1]; female, Sprague-Dawley, iv, 1 mg/kg, iv 1.0 mg/kg, Day 1, F): 1.8 min
half-life ([1]; female, Sprague-Dawley, iv, 1 mg/kg, t1/2, iv 1.0 mg/kg, Day 1, F): 16.2 min
bioavailability ([1]; female, Sprague-Dawley, po, 10 mg/kg): 1.19%
bioavailability ([1]; female, Sprague-Dawley, po, 30 mg/kg): 0.77%
AUC0-last/dose ([1]; iv 1.0 mg/kg, Day 1, F): 411.9 ng·h/mL/mg/kg
AUC0-last/dose ([1]; iv 1.0 mg/kg, Day 1, M): 330.6 ng·h/mL/mg/kg
Mean plasma clearance as % of hepatic blood flow ([1]; iv, females): 77.3%
Mean plasma clearance as % of hepatic blood flow ([1]; iv, males): 93.6%
clearance ([1]; male, Sprague-Dawley, iv, 1 mg/kg): 51.5 mL/min/kg
Tmax ([1]; male, Sprague-Dawley, iv, 1 mg/kg, iv 1.0 mg/kg, Day 1, M): 1.8 min
half-life ([1]; male, Sprague-Dawley, iv, 1 mg/kg, t1/2, iv 1.0 mg/kg, Day 1, M): 11.4 min
bioavailability ([1]; male, Sprague-Dawley, po, 10 mg/kg): 0.54%
bioavailability ([1]; male, Sprague-Dawley, po, 30 mg/kg): 0.92%
bioavailability ([1]; male, Sprague-Dawley, po, 100 mg/kg): 0.53%
AUC0-last/dose ([1]; oral gavage 10 mg/kg, Day 1, F): 4.92 ng·h/mL/mg/kg
AUC0-last/dose ([1]; oral gavage 10 mg/kg, Day 1, M): 1.79 ng·h/mL/mg/kg
AUC0-last/dose ([1]; oral gavage 10 mg/kg, Day 7, F): 5.89 ng·h/mL/mg/kg
AUC0-last/dose ([1]; oral gavage 10 mg/kg, Day 7, M): 4.81 ng·h/mL/mg/kg
AUC0-last/dose ([1]; oral gavage 30 mg/kg, Day 1, F): 3.17 ng·h/mL/mg/kg
AUC0-last/dose ([1]; oral gavage 30 mg/kg, Day 1, M): 3.03 ng·h/mL/mg/kg
AUC0-last/dose ([1]; oral gavage 30 mg/kg, Day 7, F): 3.56 ng·h/mL/mg/kg
AUC0-last/dose ([1]; oral gavage 30 mg/kg, Day 7, M): 2.87 ng·h/mL/mg/kg
AUC0-last/dose ([1]; oral gavage 100 mg/kg, Day 1, F): 3.41 ng·h/mL/mg/kg
AUC0-last/dose ([1]; oral gavage 100 mg/kg, Day 1, M): 1.76 ng·h/mL/mg/kg
AUC0-last/dose ([1]; oral gavage 100 mg/kg, Day 7, F): 2.79 ng·h/mL/mg/kg
AUC0-last/dose ([1]; oral gavage 100 mg/kg, Day 7, M): 1.85 ng·h/mL/mg/kg
Accumulation in plasma ([1]; repeated oral dosing for 7 consecutive days): No significant accumulation
AUC(0-t) [2, 4]: 59.6 ± 26.1 ng·h/mL
Cmax [2, 4]: 38.7 ± 24.5 ng/mL
%Cmax Relative to S9632 ([2]; single oral 30 mg/kg, male rats, corrected for molecular weight): 100.0%
Findings (Sprague-Dawley rats; 30, 60, 100 mg/kg/day food ad-mix): No test-article related findings
NOEL (Sprague-Dawley rats; food ad-mix, male and female rats, highest dose tested): 100 mg/kg/day
Findings [3]: No maternal toxicity or effects on intrauterine growth and survival up to 1000 mg/kg/day
